Data set [1] concerns MEC-1. As to the kind of experiment: Proliferation of MEC-1 cells. In kind it is cell-based, human. As to conditions: for proliferation: MEC-1, increasing doses, 72h.
Data set [2] has as its system primary CLL cells. In words: Proliferation of CpG stimulated primary CLL cells. The class given is cell-based, human. As to conditions: for proliferation of CpG stimulated primary CLL cells: increasing doses, 72h continuously or 4h followed by washout. The procedure, abridged:
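Primary CLL cells came from patients meeting 2008 IWCLL criteria. They were either stimulated with CpG oligonucleotides (TLR9 agonist) or left unstimulated (basal). Cells were given increasing concentrations of test compound, either continuously for 72 h or for 4 h followed by washout. Proliferation was measured by MTS assay. Data are shown per individual patient, with averages.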

Data set [3] relates to OCI-LY1. As to the kind of experiment: Proliferation of OCI-LY1 cells. In kind it is cell-based, human. As to conditions: for proliferation: OCI-LY1, increasing doses, 72h.
For data set [4], the system named is Ba/F3 (murine interleukin-3 dependent pro-B cell line) splenomegaly.
The test system of data set [5] is Eμ-Myc/TCL1 leukemia/lymphoma.
Data set [6] relates to BET family members. In words: Blocking interactions mediated by the four BET family members. In kind it is biochemical.
Data set [7] has as its system Eμ-TCL1 CD5/CD19 positive CLL-like leukemia. In words: Eμ-TCL1 transgenic mice with de novo leukemia, tumor burden. In kind it is in vivo, mouse.
Data set [8] concerns the target bromodomain of CBP (Homo sapiens, UniProt Q92793). As to the kind of experiment: Binding affinity.
A short description of data set [9]: Plasma exposure in Ba/F3 splenomegaly mouse model. The class given is in vivo. The conditions noted are these: 2 mg/kg.
Data set [10] can be described thus: Half-life in rodents. The conditions noted are these: in vivo.
Data set [11] in a line: Plasma drug levels in MV4-11 tumor xenograft SCID mice. In kind it is in vivo. The conditions noted are these: mouse.
In data set [12] the target is T1, bromodomain of EP300 (p300) (Homo sapiens, UniProt Q09472).
T1 sequence (Q09472 1049-1156 limits assumed): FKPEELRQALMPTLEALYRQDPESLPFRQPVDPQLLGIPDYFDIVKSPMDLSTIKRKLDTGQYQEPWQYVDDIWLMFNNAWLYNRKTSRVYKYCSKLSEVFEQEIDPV
As to the kind of experiment: Binding affinity.

Data set [13] has as its system healthy T-cells. In words: Proliferation of healthy T-cells stimulated with CD3/CD28 agonist antibodies. In kind it is cell-based, human. The conditions noted are these: washout conditions.
Data set [14] in a line: Plasma levels in wild type B6 mice. In kind it is in vivo. The conditions noted are these: B6, mouse, oral, 20 mg/kg.
Data set [15] deals with stromal cells (9–15c and Hs27). In words: Stromal cell viability. The class given is cell-based.
For data set [16], the system named is primary CLL cells co-cultured on stromal cells (9–15c and Hs27). In words: CLL cell viability in stromal co-culture. As to conditions: 1, 2 or 5μM, 72 h. In kind it is cell-based, human.
A short description of data set [17]: Half-life in dogs. The conditions noted are these: dog, in vivo.

Values joined by “and” are separate entries in the source; they are usually repeats but may differ in a detail not shown here. Equal entries are not always repeated.

The term Kd denotes the equilibrium constant for the complex coming apart. Read a low Kd as higher affinity. In general, AUC(0-t) refers to exposure summed from dosing to a finite time, without extrapolation to infinity. Usually half-life stands for how long it takes for the measured level to halve. Read a low half-life as fast loss.

Chain of bromodomain of CBP (Q92793 1085-1192 limits assumed): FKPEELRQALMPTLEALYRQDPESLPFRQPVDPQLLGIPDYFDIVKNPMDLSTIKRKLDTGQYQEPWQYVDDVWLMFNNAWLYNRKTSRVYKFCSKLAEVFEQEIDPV

As for `Cc1sc2c(c1C)C(c1ccc(Cl)cc1)=N[C@@H](CC(=O)OC(C)(C)C)c1nnc(C)n1-2` [JQ1, reference compound], the proliferation entry in data set [1] and in data set [3] was “Dose dependent decrease of proliferation” each time. In addition, the “proliferation of CpG stimulated primary CLL cells” value in data set [2] is recorded as “Dose-dependent decrease of proliferation”.

Take `Cc1sc2c(c1C)C(c1ccc(Cl)cc1)=N[C@@H](CC(=O)Nc1ccc(O)cc1)c1nnc(C)n1-2` [OTX015, reference compound]: the “efficacy on splenomegaly relative to 2 mg/kg PLX51107” value in data set [4] (25 mg/kg OTX015) is “same level of efficacy”. Also, the proliferation result in data set [1] and in data set [3] was “Dose dependent decrease of proliferation” each time. Besides, in [2], the “proliferation of CpG stimulated primary CLL cells” value is given as “Dose-dependent decrease of proliferation”.

Consider `Cc1noc(C)c1-c1cnc2c(-c3ccc(C(=O)O)cc3)cn([C@@H](C)c3ccccn3)c2c1` [PLX51107], for which the survival result in data set [5] (20 mg/kg, qd, oral gavage, 70 days treatment) was “significantly prolonged survival”. In addition, the tolerability entry in data set [5] (mouse, in vivo) is reported as “well tolerated”; in [4] (mouse, in vivo), “well tolerated”. Also, the “potency in blocking interactions mediated by the four BET family members” value in data set [6] is on record as “low nanomolar potency”. The “leukemic disease burden in peripheral blood and spleen vs vehicle” value in data set [7] (20 mg/kg daily, oral gavage, eight days) is “significantly reduced leukemic disease burden”. Also, in data set [7] (PLX51107 20 mg/kg, qd, thirty day study), the “reduction of tumor burden compared with OTX015 (50 mg/kg, qd)” value was “more effective than OTX015”. In addition, the inhibition of splenomegaly result in data set [4] (2 mg/kg PLX51107 dose) is “Approximately 75%”. The Kd in data set [8] and in data set [12] was roughly 0.1 µM each time. Besides, the AUC(0-t) was 17700 ng·h/mL and 40 µM·h in data set [9]; 90100 ng·h/mL and 205 µM·h in data set [11]; 96700 ng·h/mL and 220 µM·h in data set [14]. The figures for the half-life in [10], in data set [11] and in data set [17] were less than 3 h, 2.8 h and less than 3 h, respectively. In addition, the anti-proliferative effect entry in data set [13] is listed as “no anti-proliferative effect”. Besides, the “IC50 compared to iBET762, JQ1, or OTX015” value in data set [1] (MEC-1) and in data set [3] (OCI-LY1) was “lower IC50” in each case. Besides, the proliferation entry in data set [1] and in data set [3] was “Dose dependent decrease of proliferation” throughout. In data set [15], the “effect on stromal cell viability” value is “no effect on stromal cell viability”. Also, the “cytotoxicity on CLL cells” value in [16] was “induces significant cytotoxicity”. In addition, the “inhibition of proliferation or toxicity” value in [2] (CLL cells under basal condition) was “not observed”. Further, in data set [2], the “proliferation of CpG stimulated primary CLL cells” value is recorded as “Dose-dependent decrease of proliferation”.

As for `CCNC(=O)C[C@@H]1N=C(c2ccc(Cl)cc2)c2cc(OC)ccc2-n2c(C)nnc21` [iBET762], the “proliferation of CpG stimulated primary CLL cells” value in data set [2] is given as “Dose-dependent decrease of proliferation”.

The record behind these values is article PMC5882533 (Cancer discovery, 2018).
